Activity calls are given as the source filed them. The rule behind the calls is not given here.
Experiments:
[1] = Clearance in Sprague-Dawley rat at 10 mg/kg, iv by LC-MS analysis; format: ADME, organism-based; conditions: in vivo
[2] = molecular target: Tyrosine-protein kinase BTK (Homo sapiens) (UniProt Q06187); test: Inhibition of N-terminal His6-tagged recombinant full-length human BTK expressed in baculovirus infected Sf21 cells assessed as residual activity at 0.1 uM relative to control
[3] = molecular target: Testis-specific serine/threonine-protein kinase 1 (Homo sapiens) (UniProt Q9BXA7); test: Inhibition of 6His-tagged recombinant human full length TSSK1 expressed in baculovirus infected Sf21 cells assessed as residual activity at 1 uM relative to control
SW-403 = test: Antiproliferative activity against human SW403 cells assessed as inhibition of cell growth incubated for 72 hrs by cell-titer glo assay; format: functional, cell-based; conditions: SW-403, 72 h
[4] = molecular target: Insulin-like growth factor 1 receptor (Homo sapiens) (UniProt P08069); test: Inhibition of N-terminal 6His-tagged recombinant human IGF-1R (959 to end residues) expressed in baculovirus infected Sf21 cells assessed as residual activity at 1 uM relative to control
Chain of Insulin-like growth factor 1 receptor (Homo sapiens) (P08069 31-736 limits assumed): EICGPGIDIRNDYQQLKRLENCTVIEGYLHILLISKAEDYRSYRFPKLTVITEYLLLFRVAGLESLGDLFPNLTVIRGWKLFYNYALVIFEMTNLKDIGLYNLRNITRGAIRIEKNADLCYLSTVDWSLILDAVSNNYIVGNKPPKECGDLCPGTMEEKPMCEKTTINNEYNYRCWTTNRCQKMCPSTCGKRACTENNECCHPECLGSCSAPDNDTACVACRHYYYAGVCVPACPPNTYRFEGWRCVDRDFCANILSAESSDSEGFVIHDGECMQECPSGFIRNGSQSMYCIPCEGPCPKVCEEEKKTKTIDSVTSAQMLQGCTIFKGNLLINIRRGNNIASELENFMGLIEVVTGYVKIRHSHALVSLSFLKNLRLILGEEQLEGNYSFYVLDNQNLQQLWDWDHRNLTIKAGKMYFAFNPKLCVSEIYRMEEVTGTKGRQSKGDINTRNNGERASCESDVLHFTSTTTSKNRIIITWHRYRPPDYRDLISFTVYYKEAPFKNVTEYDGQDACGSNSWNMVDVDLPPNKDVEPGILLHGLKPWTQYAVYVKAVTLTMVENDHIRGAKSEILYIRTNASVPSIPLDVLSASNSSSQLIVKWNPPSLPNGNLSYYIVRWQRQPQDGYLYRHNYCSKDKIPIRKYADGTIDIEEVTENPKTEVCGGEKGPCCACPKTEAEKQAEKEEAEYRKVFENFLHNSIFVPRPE
Chain of Insulin-like growth factor 1 receptor (Homo sapiens) (P08069 741-1367 limits assumed): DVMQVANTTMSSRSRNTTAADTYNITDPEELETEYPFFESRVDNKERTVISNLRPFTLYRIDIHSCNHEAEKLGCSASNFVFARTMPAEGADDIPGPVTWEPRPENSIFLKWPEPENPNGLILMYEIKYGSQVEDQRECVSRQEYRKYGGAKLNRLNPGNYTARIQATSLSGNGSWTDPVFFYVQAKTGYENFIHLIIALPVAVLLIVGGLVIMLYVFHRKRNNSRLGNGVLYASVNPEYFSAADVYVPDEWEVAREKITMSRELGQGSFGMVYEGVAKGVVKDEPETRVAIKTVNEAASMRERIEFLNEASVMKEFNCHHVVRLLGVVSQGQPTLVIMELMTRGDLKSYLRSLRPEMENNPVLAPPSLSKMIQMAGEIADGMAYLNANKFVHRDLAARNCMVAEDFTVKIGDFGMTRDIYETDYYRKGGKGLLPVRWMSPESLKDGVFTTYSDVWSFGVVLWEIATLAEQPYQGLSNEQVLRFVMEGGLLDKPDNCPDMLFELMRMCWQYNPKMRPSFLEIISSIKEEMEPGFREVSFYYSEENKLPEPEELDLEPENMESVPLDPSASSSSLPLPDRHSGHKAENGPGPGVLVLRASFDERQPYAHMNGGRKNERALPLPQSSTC

[5] = Oral bioavailability in Beagle dog at 5 mg/kg by LC-MS analysis; format: ADME, organism-based, Canis lupus familiaris; conditions: in vivo
RS4-11 = test: Antiproliferative activity against human RS4-11 cells assessed as inhibition of cell growth incubated for 72 hrs by cell-titer glo assay; format: functional, cell-based; conditions: RS4-11, 72 h
How it was run: (§1)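 Cells from ATCC or ECACC, kept in supplier-recommended medium with 1% penicillin-streptomycin at 37°C, 5% CO₂. Seeded at 10,000–30,000/cm² (adherent) or 100,000/mL (nonadherent) in medium with 10% fetal calf serum. Dosed after 24 h in duplicate with serial dilutions. Viable cells read by CellTiter-Glo 72 h later. IC50 from sigmoidal fit. At least two independent experiments.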

[6] = molecular target: Serine/threonine-protein kinase tousled-like 2 (Homo sapiens, UniProt Q86UE8); test: Inhibition of TLK2 (unknown origin) in presence of [gamma-33P]ATP
[7] = Volume of distribution at steady state in Sprague-Dawley rat at 10 mg/kg, iv by LC-MS analysis; format: ADME, organism-based; conditions: in vivo, read-out: Vdss
MFM-223 = test: Antiproliferative activity against human MFM-223 cells assessed as inhibition of cell growth incubated for 72 hrs by cell-titer glo assay; format: functional, cell-based; conditions: MFM-223, 72 h; how it was run: as §1
HCC1954 = test: Antiproliferative activity against human HCC1954 cells assessed as inhibition of cell growth incubated for 72 hrs by cell-titer glo assay; format: functional, cell-based; conditions: HCC1954, 72 h
How it was run: (§2)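 Cells seeded at 10,000–30,000/cm² (adherent) or 100,000/mL (nonadherent) in medium with 10% fetal calf serum; after 24 h, treated in duplicate with serial dilutions for 72 h. Viable cell number read by CellTiter-Glo luminescence; IC50 from sigmoidal fit; at least two independent experiments.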

[8] = molecular target: SRSF protein kinase 3 (Homo sapiens) (UniProt Q9UPE1); test: Inhibition of N-terminal 6His-tagged recombinant human full-length MSSK1 expressed in baculovirus infected Sf21 cells assessed as residual activity at 0.1 uM relative to control
Chain of SRSF protein kinase 3 (Homo sapiens) (Q9UPE1 whole entry): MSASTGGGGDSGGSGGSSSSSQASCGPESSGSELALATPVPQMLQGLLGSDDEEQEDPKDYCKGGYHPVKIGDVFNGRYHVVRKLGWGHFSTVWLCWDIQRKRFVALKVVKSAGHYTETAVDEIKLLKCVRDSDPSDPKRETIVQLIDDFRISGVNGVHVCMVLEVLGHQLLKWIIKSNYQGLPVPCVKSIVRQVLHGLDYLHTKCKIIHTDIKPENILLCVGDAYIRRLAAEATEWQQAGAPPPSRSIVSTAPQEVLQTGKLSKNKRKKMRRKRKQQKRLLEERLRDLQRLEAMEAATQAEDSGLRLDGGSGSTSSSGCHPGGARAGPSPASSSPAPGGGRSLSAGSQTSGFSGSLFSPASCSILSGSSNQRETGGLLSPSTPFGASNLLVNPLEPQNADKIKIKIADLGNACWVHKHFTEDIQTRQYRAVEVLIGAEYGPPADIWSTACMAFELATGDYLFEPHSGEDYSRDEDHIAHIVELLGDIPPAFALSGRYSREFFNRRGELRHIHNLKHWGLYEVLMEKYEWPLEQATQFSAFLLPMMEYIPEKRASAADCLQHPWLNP

[9] = Half-life in nu/nu mouse at 10 mg/kg, iv by LC-MS analysis; format: ADME, organism-based; conditions: in vivo
KMS-11 = test: Antiproliferative activity against human KMS-11 cells assessed as inhibition of cell growth incubated for 72 hrs by cell-titer glo assay; format: functional, cell-based; conditions: KMS-11, 72 h; how it was run: as §2
SU-DHL-1 = test: Antiproliferative activity against human SU-DHL-1 cells assessed as inhibition of cell growth incubated for 72 hrs by cell-titer glo assay; format: functional, cell-based; conditions: SU-DHL-1, 72 h
NCI-H1993 = test: Antiproliferative activity against human NCI-H1993 cells assessed as inhibition of cell growth incubated for 72 hrs by cell-titer glo assay; format: functional, cell-based; conditions: NCI-H1993, 72 h; how it was run: as §1
KM12 = test: Antiproliferative activity against human KM12 cells assessed as inhibition of cell growth incubated for 72 hrs by cell-titer glo assay; format: functional, cell-based; conditions: KM12, 72 h; how it was run: as §2
OVCAR-8 = test: Antiproliferative activity against human OVCAR-8 cells assessed as inhibition of cell growth incubated for 72 hrs by cell-titer glo assay; format: functional, cell-based; conditions: OVCAR-8, 72 h; how it was run: as §1
[10] = Antiproliferative activity against human MEC-1 cells assessed as inhibition of cell growth incubated for 72 hrs by cell-titer glo assay; format: functional, cell-based; conditions: MEC1, 72 h; how it was run: as §2
[11] = molecular target: Serine/threonine-protein kinase STK11 (Homo sapiens) (UniProt Q15831); test: Inhibition of N-terminal 6His-tagged recombinant full-length human LKB1 expressed in Sf21 cells assessed as residual activity at 0.1 uM relative to control
Chain of Serine/threonine-protein kinase STK11 (Homo sapiens) (Q15831 whole entry): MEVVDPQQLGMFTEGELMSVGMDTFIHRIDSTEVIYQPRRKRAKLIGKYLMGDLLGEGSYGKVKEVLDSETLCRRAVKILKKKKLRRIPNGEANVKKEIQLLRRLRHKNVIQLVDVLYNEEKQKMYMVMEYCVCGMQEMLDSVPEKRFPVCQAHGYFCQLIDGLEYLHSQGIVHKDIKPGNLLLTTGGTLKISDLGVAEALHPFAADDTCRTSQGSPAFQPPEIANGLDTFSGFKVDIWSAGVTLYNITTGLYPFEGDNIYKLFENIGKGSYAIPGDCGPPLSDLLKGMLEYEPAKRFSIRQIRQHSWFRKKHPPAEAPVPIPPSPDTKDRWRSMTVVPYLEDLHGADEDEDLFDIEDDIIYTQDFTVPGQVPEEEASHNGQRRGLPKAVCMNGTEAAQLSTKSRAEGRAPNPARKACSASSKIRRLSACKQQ

[12] = molecular target: Protein kinase C delta type (Homo sapiens) (UniProt Q05655); test: Inhibition of N-terminal His6-tagged recombinant human PKCdelta (2 to end residues) expressed in Sf21 cells assessed as residual activity at 1 uM relative to control
Chain of Protein kinase C delta type (Homo sapiens) (Q05655 whole entry, looked up): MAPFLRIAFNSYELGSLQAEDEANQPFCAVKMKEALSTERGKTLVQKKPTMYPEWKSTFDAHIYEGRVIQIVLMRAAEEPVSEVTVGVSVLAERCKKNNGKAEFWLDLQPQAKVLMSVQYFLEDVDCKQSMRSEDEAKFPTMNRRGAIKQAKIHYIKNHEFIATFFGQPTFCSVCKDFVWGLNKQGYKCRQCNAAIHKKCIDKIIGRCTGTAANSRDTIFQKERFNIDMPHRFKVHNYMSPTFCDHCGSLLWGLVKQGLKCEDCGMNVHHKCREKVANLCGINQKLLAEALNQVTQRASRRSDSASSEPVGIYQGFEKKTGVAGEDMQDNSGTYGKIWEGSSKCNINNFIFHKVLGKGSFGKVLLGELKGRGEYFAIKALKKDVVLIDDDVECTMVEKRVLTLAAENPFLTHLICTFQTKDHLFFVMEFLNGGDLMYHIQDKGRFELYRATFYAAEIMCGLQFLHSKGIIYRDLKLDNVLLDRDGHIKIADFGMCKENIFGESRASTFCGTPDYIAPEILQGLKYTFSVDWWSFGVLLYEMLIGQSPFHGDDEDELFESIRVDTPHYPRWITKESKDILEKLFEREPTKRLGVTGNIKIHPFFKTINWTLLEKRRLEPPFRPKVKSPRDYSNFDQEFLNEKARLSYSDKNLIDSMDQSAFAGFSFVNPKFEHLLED

[13] = Antiproliferative activity against human NPA cells assessed as inhibition of cell growth incubated for 72 hrs by cell-titer glo assay; format: functional, cell-based; how it was run: as §1
SW948 = test: Antiproliferative activity against human SW948 cells assessed as inhibition of cell growth incubated for 72 hrs by cell-titer glo assay; format: functional, cell-based; conditions: SW948, 72 h
CAKI-1 = test: Antiproliferative activity against human CAKI-1 cells assessed as inhibition of cell growth incubated for 72 hrs by cell-titer glo assay; format: functional, cell-based; conditions: CAKI-1, 72 h
How it was run: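 Cells seeded 10,000–30,000/cm² (adherent) or 100,000/mL (suspension) in medium with 10% fetal calf serum; after 24 h treated in duplicate with serial dilutions for 72 h. Viable cells read by CellTiter-Glo luminescence; IC50 from sigmoidal fit; at least two independent experiments.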

NCI-H2228 = test: Antiproliferative activity against human NCI-H2228 cells assessed as inhibition of cell growth incubated for 72 hrs by cell-titer glo assay; format: functional, cell-based; conditions: NCI-H2228, 72 h; how it was run: as §1
[14] = Half-life in nu/nu mouse at 10 mg/kg, po by LC-MS analysis; format: ADME, organism-based; conditions: in vivo
Toledo = test: Antiproliferative activity against human Toledo cells assessed as inhibition of cell growth incubated for 72 hrs by cell-titer glo assay; format: functional, cell-based
[15] = molecular target: Mitogen-activated protein kinase kinase kinase 5 (Homo sapiens) (UniProt Q99683); test: Inhibition of N-Terminal GST and C-terminal His6-tagged recombinant human ASK1 (649 to 946 residues) expressed in E. coli cell assessed as residual activity at 0.1 uM relative to control
Chain of Mitogen-activated protein kinase kinase kinase 5 (Homo sapiens) (Q99683 whole entry, the tested form may be a part): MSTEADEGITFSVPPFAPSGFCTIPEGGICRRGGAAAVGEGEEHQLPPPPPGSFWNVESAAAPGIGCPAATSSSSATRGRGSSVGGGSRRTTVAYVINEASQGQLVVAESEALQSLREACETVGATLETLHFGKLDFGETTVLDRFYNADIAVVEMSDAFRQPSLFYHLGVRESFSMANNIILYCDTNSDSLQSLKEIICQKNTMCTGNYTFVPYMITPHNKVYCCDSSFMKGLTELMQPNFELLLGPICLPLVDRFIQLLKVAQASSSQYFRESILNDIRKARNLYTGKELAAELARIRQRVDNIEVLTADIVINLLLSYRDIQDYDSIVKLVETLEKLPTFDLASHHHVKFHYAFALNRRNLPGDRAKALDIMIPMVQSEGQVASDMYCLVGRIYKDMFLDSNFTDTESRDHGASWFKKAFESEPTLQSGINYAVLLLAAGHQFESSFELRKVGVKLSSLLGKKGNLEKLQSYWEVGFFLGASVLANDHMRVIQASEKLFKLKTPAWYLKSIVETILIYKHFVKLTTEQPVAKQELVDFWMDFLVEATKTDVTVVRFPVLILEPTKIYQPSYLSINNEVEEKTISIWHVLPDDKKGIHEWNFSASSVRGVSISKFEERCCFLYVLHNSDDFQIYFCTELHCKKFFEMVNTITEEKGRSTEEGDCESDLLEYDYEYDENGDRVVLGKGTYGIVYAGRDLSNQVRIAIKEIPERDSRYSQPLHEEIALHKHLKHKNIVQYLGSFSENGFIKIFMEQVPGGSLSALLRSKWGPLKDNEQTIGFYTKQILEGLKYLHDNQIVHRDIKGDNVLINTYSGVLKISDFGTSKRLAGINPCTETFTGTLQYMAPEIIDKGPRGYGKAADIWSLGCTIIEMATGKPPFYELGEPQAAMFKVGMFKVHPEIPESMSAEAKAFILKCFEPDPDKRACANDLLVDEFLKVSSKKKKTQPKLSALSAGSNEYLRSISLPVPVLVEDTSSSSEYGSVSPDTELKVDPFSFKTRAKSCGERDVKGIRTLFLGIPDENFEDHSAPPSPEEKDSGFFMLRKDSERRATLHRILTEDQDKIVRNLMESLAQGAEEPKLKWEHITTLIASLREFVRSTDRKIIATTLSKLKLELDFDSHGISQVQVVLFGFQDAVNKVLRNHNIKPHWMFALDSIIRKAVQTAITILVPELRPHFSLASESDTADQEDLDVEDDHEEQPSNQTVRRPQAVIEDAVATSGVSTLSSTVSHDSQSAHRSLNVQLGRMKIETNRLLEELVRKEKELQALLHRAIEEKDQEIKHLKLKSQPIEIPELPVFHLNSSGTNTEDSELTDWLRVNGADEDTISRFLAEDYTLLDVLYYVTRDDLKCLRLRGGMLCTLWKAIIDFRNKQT

U2OS = test: Effect on cell morphology in human U2OS cells expressing GFP/alpha-tubulin fusion protein assessed as aberrant number of spindle poles at 1 uM incubated for 24 hrs by laser scanning confocal microscopy analysis; format: functional, cell-based
[16] = molecular target: Mitogen-activated protein kinase 1 (Homo sapiens, UniProt P28482); test: Inhibition of ERK2 (unknown origin) in presence of [gamma-33P]ATP
Chain of Mitogen-activated protein kinase 1 (P28482 whole entry): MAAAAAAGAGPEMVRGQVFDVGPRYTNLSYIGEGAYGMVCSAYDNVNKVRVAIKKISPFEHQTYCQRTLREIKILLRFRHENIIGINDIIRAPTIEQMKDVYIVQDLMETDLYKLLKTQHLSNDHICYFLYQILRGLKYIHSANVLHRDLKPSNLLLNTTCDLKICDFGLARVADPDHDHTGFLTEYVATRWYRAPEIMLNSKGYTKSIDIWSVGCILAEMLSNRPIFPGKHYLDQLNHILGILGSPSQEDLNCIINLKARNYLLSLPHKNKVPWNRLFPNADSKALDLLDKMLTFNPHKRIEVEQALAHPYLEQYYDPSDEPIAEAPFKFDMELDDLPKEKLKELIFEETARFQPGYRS

MOLM-13 = test: Antiproliferative activity against human MOLM-13 cells assessed as inhibition of cell growth incubated for 72 hrs by cell-titer glo assay; format: functional, cell-based; conditions: MOLM-13, 72 h; how it was run: as §1
SET-2 = test: Antiproliferative activity against human SET2 cells assessed as inhibition of cell growth incubated for 72 hrs by cell-titer glo assay; format: functional, cell-based; conditions: SET-2, 72 h; how it was run: as §1

**Q.** Which clearance [1] does the source give for `CN1CCN(c2ccc(OC(F)(F)F)c(Nc3ncc4c(n3)-c3c(c(C(N)=O)nn3CCO)CC4)c2)CC1` [ONVANSERTIB] here?
**A.** The clearance was 20.6 mL/min/kg.

**Q.** What about the Activity [2] of the same compound?
**A.** The Activity was 83%.

**Q.** What about the Activity [3] of the same compound?
**A.** The Activity was 20%.

**Q.** What about the IC50 (SW-403) of the same compound?
**A.** The IC50 was 0.046 µM.

**Q.** And the Activity [4]?
**A.** The Activity was 114%.

**Q.** And the F [5]?
**A.** Its F is 63%.

**Q.** What about the IC50 (RS4-11) of the same compound?
**A.** The IC50 was 0.043 µM.

**Q.** What about the IC50 [6] of the same compound?
**A.** The IC50 was over 10 µM.

**Q.** What about the Vd [7] of the same compound?
**A.** Its Vd is 2.8 L/kg.

**Q.** What about the IC50 (MFM-223) of the same compound?
**A.** Its IC50 is 0.01 µM.

**Q.** What about the IC50 (HCC1954) of the same compound?
**A.** The IC50 was 0.015 µM.

**Q.** What about the Activity [8] of the same compound?
**A.** Its Activity is 87%.

**Q.** And the half-life [9]?
**A.** Its half-life is 0.9 h.

**Q.** And the IC50 (KMS-11)?
**A.** The IC50 was 0.046 µM.

**Q.** What about the IC50 (SU-DHL-1) of the same compound?
**A.** The IC50 was 0.096 µM.

**Q.** What about the IC50 (NCI-H1993) of the same compound?
**A.** The IC50 was 0.287 µM.

**Q.** What about the IC50 (KM12) of the same compound?
**A.** The IC50 was 0.277 µM.

**Q.** What about the IC50 (OVCAR-8) of the same compound?
**A.** The IC50 was 0.059 µM.

**Q.** What about the IC50 [10] of the same compound?
**A.** Its IC50 is 0.112 µM.

**Q.** And the Activity [11]?
**A.** The Activity was 113%.

**Q.** What about the Activity [12] of the same compound?
**A.** The Activity was 93%.

**Q.** And the IC50 [13]?
**A.** Its IC50 is 0.072 µM.

**Q.** And the IC50 (SW948)?
**A.** The IC50 was 0.124 µM.

**Q.** What about the IC50 (CAKI-1) of the same compound?
**A.** Its IC50 is 0.515 µM.

**Q.** And the IC50 (NCI-H2228)?
**A.** The IC50 was 0.335 µM.

**Q.** And the half-life [14]?
**A.** Its half-life is 1.6 h.

**Q.** What about the IC50 (Toledo) of the same compound?
**A.** The IC50 was 0.042 µM.

**Q.** What about the Activity [15] of the same compound?
**A.** The Activity was 123%.

**Q.** And the Activity (U2OS)?
**A.** The Activity was “Active”.

**Q.** And the IC50 [16]?
**A.** Its IC50 is over 10 µM.

**Q.** And the IC50 (MOLM-13)?
**A.** The IC50 was 0.022 µM.

**Q.** And the IC50 (SET-2)?
**A.** The IC50 was 0.145 µM.

From ChEMBL document CHEMBL5678806, “NMS-P937, an orally available, specific small-molecule polo-like kinase 1 inhibitor with antitumor activity in solid and hematologic malignancies” (Mol Cancer Ther, 2012)
